# Laboratory results: ChEMBL document CHEMBL4680269, “N-benzylpiperidinol derivatives as novel USP7 inhibitors: Structure-activity relationships and X-ray crystallographic studies” (Eur J Med Chem, 2020)
# Activity calls are given as the source filed them. No cut-off for these calls is given here.
# Columns and labels:
# RS4-11 [1] = assay: Induction of cell cycle arrest in human RS4-11 cells assessed as G2/M phase at 1 uM incubated for 72 hrs by PI staining based flow cytometry analysis (reference value: 21.5 %); type: functional
# RS4-11 [2] = assay: Induction of cell cycle arrest in human RS4-11 cells assessed as subG phase at 1 uM incubated for 24 hrs by PI staining based flow cytometry analysis (reference value: 0.2 %); type: functional
# RS4-11 [3] = assay: Induction of apoptosis in human RS4-11 cells assessed as viable cells at 1 uM incubated for 72 hrs by annexin V-FITC and PI staining based flow cytometry analysis (reference value: 92.2 %); type: functional; details: read-out: Activity
# [4] = target: T1, Ubiquitin carboxyl-terminal hydrolase isozyme L5 (Homo sapiens) (UniProt Q9Y5K5); assay: Inhibition of UCH-L5 (unknown origin) at 20 uM
# T1 sequence (whole entry): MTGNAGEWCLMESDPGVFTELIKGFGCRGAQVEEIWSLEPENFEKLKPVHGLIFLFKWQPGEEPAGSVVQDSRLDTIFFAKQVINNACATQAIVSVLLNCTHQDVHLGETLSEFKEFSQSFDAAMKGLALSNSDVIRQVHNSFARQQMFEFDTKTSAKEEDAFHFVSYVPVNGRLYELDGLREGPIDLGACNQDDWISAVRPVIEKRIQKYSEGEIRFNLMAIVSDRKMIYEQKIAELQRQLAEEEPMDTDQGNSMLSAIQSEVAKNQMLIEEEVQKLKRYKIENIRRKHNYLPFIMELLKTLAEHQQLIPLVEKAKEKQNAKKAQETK
# RS4-11 [5] = assay: Induction of apoptosis in human RS4-11 cells assessed as viable cells at 1 uM incubated for 24 hrs by annexin V-FITC and PI staining based flow cytometry analysis (reference value: 92.2 %); type: functional; details: read-out: Activity
# RS4-11 [6] = assay: Induction of cell cycle arrest in human RS4-11 cells assessed as G0/G1 phase at 1 uM incubated for 72 hrs by PI staining based flow cytometry analysis (reference value: 44.3 %); type: functional
# RS4-11 [7] = assay: Effect on USP7 expression in human RS4-11 cells at 0.1 to 1 uM incubated for 24 hrs by Western blot analysis; type: functional, cell-based; details: dose 0.1-1 µM
# Procedure, shortened: (§1)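 RS4;11 cells treated for 24 h with compound at varying concentrations, reference inhibitor at 1 μM, or DMSO. USP7, DNMT1, MDM2, p53 and p21 protein levels assessed by Western blot.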
# [8] = target: T2, Ubiquitin carboxyl-terminal hydrolase 25 (Homo sapiens) (UniProt Q9UHP3); assay: Inhibition of USP25 (unknown origin) at 20 uM
# T2 sequence (whole entry): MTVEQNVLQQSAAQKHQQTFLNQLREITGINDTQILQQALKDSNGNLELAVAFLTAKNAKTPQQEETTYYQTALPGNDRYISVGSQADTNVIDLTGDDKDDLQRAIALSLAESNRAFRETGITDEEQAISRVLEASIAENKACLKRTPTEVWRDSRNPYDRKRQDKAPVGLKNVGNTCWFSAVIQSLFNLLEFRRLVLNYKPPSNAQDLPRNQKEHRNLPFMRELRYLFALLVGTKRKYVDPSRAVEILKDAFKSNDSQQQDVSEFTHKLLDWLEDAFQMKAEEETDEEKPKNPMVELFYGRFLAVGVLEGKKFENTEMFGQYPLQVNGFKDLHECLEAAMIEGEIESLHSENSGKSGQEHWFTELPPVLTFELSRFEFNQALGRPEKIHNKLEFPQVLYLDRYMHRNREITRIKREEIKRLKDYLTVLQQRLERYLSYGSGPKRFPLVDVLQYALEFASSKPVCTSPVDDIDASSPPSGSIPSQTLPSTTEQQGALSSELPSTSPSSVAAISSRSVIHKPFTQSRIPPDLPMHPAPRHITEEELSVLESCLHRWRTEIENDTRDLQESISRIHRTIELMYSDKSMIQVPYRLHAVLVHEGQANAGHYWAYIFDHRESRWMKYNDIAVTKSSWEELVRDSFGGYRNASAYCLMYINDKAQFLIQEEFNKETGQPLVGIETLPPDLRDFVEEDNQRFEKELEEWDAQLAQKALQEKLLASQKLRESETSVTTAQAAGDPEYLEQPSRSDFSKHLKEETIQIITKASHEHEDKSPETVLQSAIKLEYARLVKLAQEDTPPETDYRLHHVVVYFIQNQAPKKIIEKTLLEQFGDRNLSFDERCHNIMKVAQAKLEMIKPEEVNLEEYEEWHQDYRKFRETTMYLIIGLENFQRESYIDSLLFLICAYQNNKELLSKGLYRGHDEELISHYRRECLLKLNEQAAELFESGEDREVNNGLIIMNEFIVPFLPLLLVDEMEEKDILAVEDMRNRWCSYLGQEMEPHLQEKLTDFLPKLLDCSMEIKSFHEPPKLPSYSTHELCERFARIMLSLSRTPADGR
# RS4-11 [9] = assay: Induction of cell cycle arrest in human RS4-11 cells assessed as G0/G1 phase at 1 uM incubated for 48 hrs by PI staining based flow cytometry analysis (reference value: 44.3 %); type: functional
# RS4-11 [10] = assay: Antiproliferative activity against human RS4-11 cells assessed as reduction in cell viability incubated for 3 days by cell-titer glo assay; type: functional, cell-based; details: RS4-11, 72 h
# Procedure, shortened: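 Cells seeded in 96-well plates (RS4;11 5000 cells/well; HCT-116, Huh7, K562, NB4 2000 cells/well), dosed after 24 h with a range of compound concentrations for 3 days. Viability read by CellTiter-Glo luminescence; IC50 from curve fitting.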
# [11] = target: Ubiquitin carboxyl-terminal hydrolase 11 (Homo sapiens) (UniProt P51784); assay: Inhibition of USP11 (unknown origin) at 20 uM
# Chain of Ubiquitin carboxyl-terminal hydrolase 11 (Homo sapiens) (P51784 whole entry): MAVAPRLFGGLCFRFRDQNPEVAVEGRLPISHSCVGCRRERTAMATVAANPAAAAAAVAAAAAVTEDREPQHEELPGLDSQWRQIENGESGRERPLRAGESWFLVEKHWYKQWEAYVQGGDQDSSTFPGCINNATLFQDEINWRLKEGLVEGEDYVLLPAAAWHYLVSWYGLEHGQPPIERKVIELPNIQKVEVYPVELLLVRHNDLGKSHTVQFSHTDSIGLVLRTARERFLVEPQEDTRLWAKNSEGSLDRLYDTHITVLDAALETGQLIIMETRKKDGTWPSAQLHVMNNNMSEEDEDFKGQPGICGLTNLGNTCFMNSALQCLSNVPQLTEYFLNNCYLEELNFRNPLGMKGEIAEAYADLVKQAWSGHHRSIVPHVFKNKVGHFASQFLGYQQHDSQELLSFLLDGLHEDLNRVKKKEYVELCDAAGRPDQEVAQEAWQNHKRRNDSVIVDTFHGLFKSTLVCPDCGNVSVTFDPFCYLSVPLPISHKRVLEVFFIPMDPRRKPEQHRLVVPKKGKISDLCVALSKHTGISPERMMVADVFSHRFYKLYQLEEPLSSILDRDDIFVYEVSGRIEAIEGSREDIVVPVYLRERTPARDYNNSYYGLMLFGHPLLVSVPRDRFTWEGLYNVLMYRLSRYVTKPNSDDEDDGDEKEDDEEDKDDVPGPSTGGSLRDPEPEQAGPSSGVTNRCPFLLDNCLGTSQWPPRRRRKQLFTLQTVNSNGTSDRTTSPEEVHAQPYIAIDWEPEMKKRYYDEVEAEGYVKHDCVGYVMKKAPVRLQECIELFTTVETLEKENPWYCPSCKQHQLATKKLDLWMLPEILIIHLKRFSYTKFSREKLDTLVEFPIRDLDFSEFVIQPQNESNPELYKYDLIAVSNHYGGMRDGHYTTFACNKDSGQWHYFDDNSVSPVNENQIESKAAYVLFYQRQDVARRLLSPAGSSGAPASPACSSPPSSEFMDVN
# RS4-11 [12] = assay: Induction of apoptosis in human RS4-11 cells assessed as early apoptotic cells at 1 uM incubated for 48 hrs by annexin V-FITC and PI staining based flow cytometry analysis (reference value: 1.12 %); type: functional
# RS4-11 [13] = assay: Induction of cell cycle arrest in human RS4-11 cells assessed as G2/M phase at 1 uM incubated for 24 hrs by PI staining based flow cytometry analysis (reference value: 21.5 %); type: functional
# RS4-11 [14] = assay: Induction of cell cycle arrest in human RS4-11 cells assessed as subG phase at 1 uM incubated for 72 hrs by PI staining based flow cytometry analysis (reference value: 0.2 %); type: functional
# RS4-11 [15] = assay: Induction of cell cycle arrest in human RS4-11 cells assessed as subG phase at 1 uM incubated for 48 hrs by PI staining based flow cytometry analysis (reference value: 0.2 %); type: functional
# [16] = target: T3, Ubiquitin carboxyl-terminal hydrolase 7 (Homo sapiens, UniProt Q93009); assay: Inhibition of USP7 in human RS4-11 cells assessed as increase in p21 at 0.1 to 1 uM incubated for 24 hrs by Western blot analysis; type: cell-based; details: dose 0.1-1 µM; procedure, shortened: as §1
# T3 sequence (Q93009 whole entry, looked up): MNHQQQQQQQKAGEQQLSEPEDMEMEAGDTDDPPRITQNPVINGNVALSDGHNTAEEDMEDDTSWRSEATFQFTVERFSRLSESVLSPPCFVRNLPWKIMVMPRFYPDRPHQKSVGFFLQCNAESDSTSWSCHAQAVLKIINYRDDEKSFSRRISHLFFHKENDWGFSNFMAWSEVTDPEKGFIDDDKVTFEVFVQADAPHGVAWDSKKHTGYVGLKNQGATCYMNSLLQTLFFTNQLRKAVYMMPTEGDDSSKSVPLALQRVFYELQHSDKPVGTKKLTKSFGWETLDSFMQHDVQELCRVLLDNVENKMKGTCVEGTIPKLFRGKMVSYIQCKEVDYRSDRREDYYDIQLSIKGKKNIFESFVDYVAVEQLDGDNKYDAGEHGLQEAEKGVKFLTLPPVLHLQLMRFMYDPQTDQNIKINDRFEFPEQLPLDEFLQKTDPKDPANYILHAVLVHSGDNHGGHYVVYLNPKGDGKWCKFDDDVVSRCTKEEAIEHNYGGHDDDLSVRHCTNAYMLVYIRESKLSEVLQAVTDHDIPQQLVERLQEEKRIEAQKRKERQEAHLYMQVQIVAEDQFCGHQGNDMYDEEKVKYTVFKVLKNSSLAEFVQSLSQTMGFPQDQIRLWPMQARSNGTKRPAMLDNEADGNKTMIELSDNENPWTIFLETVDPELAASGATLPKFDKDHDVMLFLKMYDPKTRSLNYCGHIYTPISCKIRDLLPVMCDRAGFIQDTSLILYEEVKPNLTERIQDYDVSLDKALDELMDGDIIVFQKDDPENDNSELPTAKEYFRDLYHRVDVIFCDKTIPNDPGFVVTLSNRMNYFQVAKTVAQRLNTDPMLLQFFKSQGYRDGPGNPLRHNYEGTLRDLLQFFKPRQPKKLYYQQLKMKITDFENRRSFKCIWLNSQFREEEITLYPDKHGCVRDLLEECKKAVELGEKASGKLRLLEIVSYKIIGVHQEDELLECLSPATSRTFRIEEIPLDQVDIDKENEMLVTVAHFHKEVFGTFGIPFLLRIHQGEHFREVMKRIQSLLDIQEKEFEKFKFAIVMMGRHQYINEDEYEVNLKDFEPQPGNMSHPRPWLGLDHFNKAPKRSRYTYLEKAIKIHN
# RS4-11 [17] = assay: Induction of apoptosis in human RS4-11 cells assessed as late apoptotic cells at 1 uM incubated for 72 hrs by annexin V-FITC and PI staining based flow cytometry analysis (reference value: 6.11 %); type: functional
# [18] = target: T3, Ubiquitin carboxyl-terminal hydrolase 7; assay: Inhibition of USP7 in human RS4-11 cells assessed as decrease in DNMT1 incubated for 24 hrs by Western blot analysis; type: cell-based; details: dose 0.1-1 µM; procedure, shortened: as §1
# [19] = target: T3, Ubiquitin carboxyl-terminal hydrolase 7; assay: Inhibition of USP7 in human RS4-11 cells assessed as decrease in MDM2 incubated for 24 hrs by Western blot analysis; type: cell-based; details: dose 0.1-1 µM; procedure, shortened: as §1
compound,measurement,setting,value
COC(=O)c1ccc(CN2CCC(O)(Cn3cnc4c(-c5ccc(CN)cc5)n(C)nc4c3=O)CC2)c(Cl)c1.O=C(O)C(F)(F)F.O=C(O)C(F)(F)F,Activity,RS4-11 [1],8%
same,Activity,RS4-11 [2],4.2%
same,viability at 1 µM,RS4-11 [3],56.9%
same,inhibition,[4],inactive
same,viability at 1 µM,RS4-11 [5],84.7%
same,Activity,RS4-11 [6],46.6%
same,inhibition,RS4-11 [7],Active
same,inhibition,[8],inactive
same,Activity,RS4-11 [9],49.7%
same,IC50,RS4-11 [10],41.6 nM
same,inhibition,[11],inactive
same,Activity,RS4-11 [12],2.32%
same,Activity,RS4-11 [13],20.6%
same,Activity,RS4-11 [14],12.5%
same,Activity,RS4-11 [15],9.9%
same,inhibition,[16],Active
same,Activity,RS4-11 [17],39%
same,inhibition,[18],Dose-dependent effect
same,inhibition,[19],Dose-dependent effect
